Published values from different studies.
Each line is one published result; the experiments were not run side by side.
CA9: Carbonic anhydrase 9 (CA9, Homo sapiens, UniProt Q16790)
CHRM4: Muscarinic acetylcholine receptor M4 (CHRM4, Homo sapiens, UniProt P08173)
Adora1: Adenosine receptor A1 (Adora1, Rattus norvegicus, UniProt P25099)
KCNU1: KCNU1 (Homo sapiens, UniProt A8MYU2)
MAOB: Amine oxidase [flavin-containing] B (MAOB, Homo sapiens, UniProt P27338)
EDNRB: Endothelin receptor type B (EDNRB, Homo sapiens, UniProt P24530)

Cc1ccc(-c2nn(-c3ccccc3)cc2C2c3sc(=O)[nH]c3SC3C(=O)N(c4ccccc4)C(=O)C32)cc1 (centres unmarked) — inhibition (CA9; enzyme activity, inhibitor; 10 µM): 77.9%
CCCNc1nc2ccccc2n1Cc1ccc(Cl)cc1 — inhibition (CHRM4; ligand displacement; 10 µM): -7.49%
CCOC(=O)C1CSc2[nH]c(=O)sc2C1c1cn(-c2ccccc2)nc1-c1ccc(OC)cc1 (centres unmarked) — inhibition (CA9; enzyme activity, inhibitor; 1 µM): 71.4%
C=CN1CCCn2c1nc1c2c(=O)n(C)c(=O)n1C — inhibition (Adora1; ligand displacement, radioligand; 25 µM, cell membranes): 30%
O=C1NC(=S)C(=Cc2cn(-c3ccccc3)nc2-c2ccc(Br)cc2)S1 — inhibition (CA9; enzyme activity, inhibitor; 1 µM): 66.2%
CN1CCCn2c1nc1c2c(=O)n(C)c(=O)n1C — inhibition (Adora1; ligand displacement, radioligand; 25 µM, cell membranes): 28%
COc1cc(NC(C)=O)c(Cl)cc1C(=O)Nc1nccs1 — inhibition (Histamine H1 receptor (HRH1, Homo sapiens, UniProt P35367); cell-free assay; 10 µM): -2%
CCOC(=O)C1CSc2[nH]c(=O)sc2C1c1cn(-c2ccccc2)nc1-c1ccc(C)cc1 (centres unmarked) — inhibition (CA9; enzyme activity, inhibitor; 10 nM): 18.9%
CCN(CC)CCNC(=O)C1CCN(c2ccc3nnc(-c4cccc(C)c4)n3n2)CC1 — inhibition (KCNU1; ion current, inhibitor, patch clamp; HEK293; 10 µM): 62%
O=C(Nc1ccccc1Cl)c1ccc([N+](=O)[O-])cc1Cl — inhibition (MAOB; enzyme activity, inhibitor; 1 µM, 20 min): 6%
CCOC(=O)C1CSc2[nH]c(=O)sc2C1c1cn(-c2ccccc2)nc1-c1ccc(Br)cc1 (centres unmarked) — inhibition (CA9; enzyme activity, inhibitor; 100 µM): 91.6%
Cc1ccc(NC(=O)c2cc(Cl)ccc2O)cc1[N+](=O)[O-] — inhibition (MAOB; enzyme activity, inhibitor; 1 µM, 20 min): 85%
N#CC1CSc2[nH]c(=O)sc2C1c1cn(-c2ccccc2)nc1-c1ccc(Br)cc1 (centres unmarked) — inhibition (CA9; enzyme activity, inhibitor; 0.1 µM): 60.1%
CN(C)C1CCN(CC#Cc2nn(C3CCCC3)c3nc(NCc4ccccc4)ncc23)C1 (centres unmarked) — inhibition (Tyrosine-protein kinase HCK (HCK, Homo sapiens, UniProt P08631); enzyme activity, inhibitor, FRET; 0.1 µM): 2%
O=C(Nc1ccc([N+](=O)[O-])cc1Cl)c1cc2ccccc2s1 — inhibition (MAOB; enzyme activity, inhibitor; 1 µM, 20 min): 40%
C#CCN1CCCn2c1nc1c2c(=O)n(C)c(=O)n1C — inhibition (Adora1; ligand displacement, radioligand; 25 µM, cell membranes): 46%
CCOc1ccc(C(=O)Nc2ccc([N+](=O)[O-])cc2Cl)cc1OCC — inhibition (MAOB; enzyme activity, inhibitor; 1 µM, 20 min): 34%
COc1cc(-c2cc(-c3ccc(N4CCNCC4)cc3)cnc2C)cc(OC)c1OC — inhibition (Dual specificity tyrosine-phosphorylation-regulated kinase 4 (DYRK4, Homo sapiens, UniProt Q9NR20); enzyme activity, inhibitor; 1 µM): 1%
CCCCCC(C)N1CCCn2c1nc1c2c(=O)n(C)c(=O)n1C (centres unmarked) — inhibition (Adora1; ligand displacement, radioligand; 25 µM, cell membranes): 30%
CCOC(=O)C1CSc2[nH]c(=O)sc2C1c1cn(-c2ccccc2)nc1-c1ccc(Cl)cc1 (centres unmarked) — inhibition (CA9; enzyme activity, inhibitor; 10 nM): 12%
O=C(Nc1ccc([N+](=O)[O-])cc1)c1ccc([N+](=O)[O-])cc1Cl — inhibition (MAOB; enzyme activity, inhibitor; 1 µM, 20 min): 68%
CCCC(C)N1CCCn2c1nc1c2c(=O)n(C)c(=O)n1C (centres unmarked) — inhibition (Adora1; ligand displacement, radioligand; 25 µM, cell membranes): 19%
O=c1c2ccccc2c(Cc2ccc(Cl)cc2)nn1C1CCCNCC1 (centres unmarked) — inhibition (KCNU1; ion current, inhibitor, patch clamp; HEK293; 10 µM): 34%
O=C(c1ccc(F)cc1)N(Cc1ccccc1)C1CCCCC1 — inhibition (EDNRB; cell-free assay; 10 µM): 3%
O=C(Nc1ccc(S(=O)(=O)N2CCC(Cl)CC2)cc1)c1ccc([N+](=O)[O-])o1 — inhibition (EDNRB; ligand displacement, radioligand; 10 µM): 3%
O=C(c1ccc(Cl)cc1)N(Cc1ccccc1)C1CCCCC1 — inhibition (Beta-1 adrenergic receptor (ADRB1, Homo sapiens, UniProt P08588); cell-free assay; 10 µM): -27.9%
Cc1cc([N+](=O)[O-])ccc1NC(=O)c1cc(Cl)ccc1O — inhibition (MAOB; enzyme activity, inhibitor; 1 µM, 20 min): 5%
COc1ccc(C=NNC(=O)Cn2cnc3ccccc32)c(O)c1 — inhibition (MAOB; enzyme activity, inhibitor, fluorescence; 1 µM): 65%
N#Cc1ccc(NC(=O)c2ccc3c(c2)OCO3)cc1 — inhibition (MAOB; enzyme activity, inhibitor; 1 µM, 20 min): 87%
Cc1ccc(-n2nc(C(C)(C)C)cc2NC(=O)Nc2ccc(OCCN3CCOCC3)c3ccccc23)cc1 — inhibition (Tyrosine-protein phosphatase non-receptor type 2 (PTPN2, Homo sapiens, UniProt P17706); enzyme activity, inhibitor; 10 µM): 17%
Oc1cccc(Nc2nc(-c3ccc(F)cc3F)cs2)c1 — inhibition (CHRM4; cell-free assay; 10 µM): -2.9%
COc1cc([N+](=O)[O-])ccc1NC(=O)c1ccccc1 — inhibition (MAOB; enzyme activity, inhibitor; 1 µM, 20 min): 14%
